Reference: ChEMBL document CHEMBL1140487, “Construction of polyamine-modified uridine and adenosine derivatives--evaluation of DNA binding capacity and cytotoxicity in vitro” (Bioorg Med Chem, 2007)
Each block holds one compound with its values, some of them ahead of it.

Key:
Clupea [1] = assay: Effect on thermal melting point of herring testes DNA at 10 uM
Procedure, shortened: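 Herring testes DNA at 100 µM with 10 µM polyamine in 10 mM NaCl. Absorbance read at 260 nm while heating at 0.4 °C/min from 25–98 °C. The system equilibrated 15 min before the first reading, then readings were taken each degree (2 s averaging). Tm was taken from the peak of the first-derivative curve. pH was checked before and after polyamine addition.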

HCC1937 = assay: Toxicity in human HCC1937 cells after 48 hrs by MTT assay; assay type: cell-based; conditions: hcc1937, 48 h
Procedure, shortened: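 HCC1937 cells were grown in MEM α with 10% heat-inactivated FCS, NEAA, gentamycin, EGF 20 ng/ml and insulin, at 37 °C, 5% CO2. Plateau-phase cells were seeded at 0.055×10^6/ml and compounds added after 24 h at 0.1–100 µM final. Controls got PBS. MTT was added for 1 h, formazan dissolved in DMSO, A540 read. Values are % of control ± SD.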

[2] = Toxicity in human L56BrC1 cells after 48 hrs by MTT assay; assay type: cell-based
Procedure, shortened: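 L56Br-C1 cells were grown in RPMI 1640 with 10% heat-inactivated FCS, NEAA, insulin and penicillin/streptomycin, at 37 °C, 5% CO2. After seeding at 0.055×10^6 cells/ml and 24 h growth, compounds were added at 0.1, 1, 10 or 100 µM final; controls received PBS. After 1 h MTT, formazan was dissolved in DMSO and A540 read. Results are % of control ± SD.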

[3] = Toxicity in human SKBR3 cells after 48 hrs by MTT assay; assay type: cell-based; conditions: sk-br-3, 48 h
Procedure, shortened: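 SK-BR-3 cells were grown in RPMI 1640 with 10% FCS, NEAA and penicillin/streptomycin, no insulin, at 37 °C, 5% CO2. Cells were seeded at 0.055×10^6/ml, and 24 h later compounds were added at 0.1–100 µM final (PBS for controls). MTT was added for 1 h, formazan dissolved in DMSO, A540 read; outer wells were excluded. Values are % of control ± SD.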

Clupea [4] = assay: Effect on thermal melting point of herring testes DNA at 100 uM
Clupea [5] = assay: Effect on thermal melting point of herring testes DNA at 50 uM
Clupea [6] = assay: Effect on thermal melting point of herring testes DNA at 1 uM

SMILES: NCCCNCCCN [NORSPERMIDINE]
- Tm (Clupea [1]): 77 °C
- ΔTm (Clupea [1]): 12 °C
- Activity (HCC1937): Non-toxic
- Activity [2]: Non-toxic
- Activity [3]: Non-toxic

SMILES: C#CCNC(=O)CN(CCCN)CCCN
- Tm (Clupea [1]): 58 °C
- ΔTm (Clupea [1]): -7 °C
- Tm (Clupea [4]): 51 °C
- ΔTm (Clupea [4]): -14 °C
- Tm (Clupea [5]): 52 °C
- ΔTm (Clupea [5]): -13 °C
- Activity (HCC1937): Non-toxic
- Activity [2]: Non-toxic
- Activity [3]: Non-toxic

SMILES: NCCCN(CCCN)CC(=O)NCC#Cc1nc(N)c2ncn([C@@H]3O[C@H](CO)[C@@H](O)[C@H]3O)c2n1
- Tm (Clupea [1]): 66 °C
- ΔTm (Clupea [1]): 1 °C
- Activity (HCC1937): Non-toxic
- Activity [2]: Non-toxic
- Activity [3]: Non-toxic

Further lines, with some results ahead:

- Tm (Clupea [1]): 66.5 °C
- ΔTm (Clupea [1]): 1.5 °C
SMILES: NCCCN(CCCN)CC(=O)NCC#Cc1cn([C@@H]2O[C@H](CO)[C@@H](O)[C@H]2O)c(=O)[nH]c1=O
- Activity (HCC1937): Non-toxic
- Activity [2]: Non-toxic
- Activity [3]: Non-toxic

- Tm (Clupea [1]): 61 °C
- ΔTm (Clupea [1]): -4 °C
- Tm (Clupea [6]): 62 °C
- ΔTm (Clupea [6]): -3 °C
- Tm (Clupea [4]): 50 °C
- ΔTm (Clupea [4]): -15 °C
SMILES: NCCCN(CCCN)CC(=O)O
- Activity (HCC1937): Non-toxic
- Activity [2]: Non-toxic
- Activity [3]: Non-toxic
